The source made the active and inactive calls. Unless noted, the rule behind the calls is not given here.

Test [1] concerns U-937. The test can be described thus: Inhibition of histone H3K4 methylation in human U937 cells at 50 uM after 24 hrs. Type of test: functional, cell-based. The gist of the method: (§1)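 U937 cells treated at 50 µM for 24 h. Histones extracted with Triton buffer, then 0.2 M HCl overnight at 4 °C. 3–10 µg run on 15% SDS-PAGE and immunoblotted with anti-monomethyl-H3K4, monomethyl-H4R3 or dimethyl-H3R17 (1:500, overnight 4 °C), ECL detection. Loading controls: total H4 (H3K4), Ponceau Red (Arg marks).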

Test [2] relates to U-937. Kind of test: Induction of granulocytic differentiation in human U937 cells assessed as CD11c expression at 0.5 uM after 30 hrs. Type of test: functional. The gist of the method: (§2)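 U937 cells treated for 30 h, then stained with PE-conjugated CD11c (PE mouse IgG1 as control) for 30 min at 4 °C in the dark and resuspended in PBS with PI (0.25 µg/mL). Read-out is percent CD11c-positive/PI-negative cells, with dead PI-positive cells excluded. Coloured compounds limited the top dose to 5 µM or lower.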

Test [3] deals with U-937. The test can be described thus: Inhibition of human p300/CBP in U937 cells at 50 uM assessed as histone H3 acetylation. Type of test: cell-based. The gist of the method:
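Source was U937 nuclear extract (10 µg per assay) as p300/CBP HAT, with histone H3 substrate and compound at 50 µM or DMSO control for 90 min. Acetyl-H3 detected by indirect ELISA, quantified against acetylated H3 peptide standard curves, […].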

For test [4], the system named is U-937. Kind of test: Induction of granulocytic differentiation in human U937 cells assessed as CD11c expression at 5 uM after 30 hrs. Type of test: functional. The gist of the method: as §2
In test [5] the target is T1, Histone-lysine N-methyltransferase SETD7 (Homo sapiens) (UniProt Q8WTS6).
T1 sequence (whole entry): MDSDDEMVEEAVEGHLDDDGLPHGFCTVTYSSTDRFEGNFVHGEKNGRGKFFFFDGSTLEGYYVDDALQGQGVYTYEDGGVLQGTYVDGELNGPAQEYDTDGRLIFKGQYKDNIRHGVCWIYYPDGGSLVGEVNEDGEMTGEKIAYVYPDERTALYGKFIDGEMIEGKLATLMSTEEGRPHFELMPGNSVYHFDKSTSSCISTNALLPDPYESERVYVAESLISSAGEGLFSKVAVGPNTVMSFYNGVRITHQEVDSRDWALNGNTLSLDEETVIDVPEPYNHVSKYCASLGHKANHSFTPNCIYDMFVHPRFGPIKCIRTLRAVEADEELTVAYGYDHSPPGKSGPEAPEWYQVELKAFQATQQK
The test can be described thus: Inhibition of human recombinant SET7 assessed as histone H3 protein methylation at 100 uM. The method in brief: (§3)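 Recombinant enzymes (0.2 µg) with substrate (0.5 µg: Npl3p for PRMT1, PABP1 for CARM1, histone H3 for SET7), 0.5 µM [3H]AdoMet and 100 µM compound in PBS pH 7.4 with 3.3% v/v DMSO, 90 min at 30 °C. Products separated by 10% SDS-PAGE, transferred to PVDF, detected by fluorography on film overnight.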

For test [6], the system named is U-937. Kind of test: Inhibition of histone H3R17 methylation in human U937 cells at 50 uM after 24 hrs. Type of test: functional, cell-based. The method in brief: as §1
Test [7] addresses Protein arginine N-methyltransferase 1 (Homo sapiens) (UniProt Q99873). The test can be described thus: Inhibition of human recombinant PRMT1 assessed as nuclear ribonucleoprotein Npl3p methylation at 100 uM. The gist of the method: as §3
In test [8] the test system is U-937. Kind of test: Inhibition of histone H4R3 methylation in human U937 cells at 50 uM after 24 hrs. Type of test: functional, cell-based. The gist of the method: as §1
In a further test the target is RmtA (Emericella nidulans, UniProt Q5VLE3). The test can be described thus: Inhibition of Aspergillus nidulans RmtA. The gist of the method: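 Enzyme was GST-RmtA fusion expressed in E. coli BL21 and glutathione-affinity purified (500 ng), preincubated with compound for 15 min at room temperature. Then 20 µg chicken erythrocyte core histones and 0.55 µCi [3H]AdoMet were added, 30 min at 30 °C. Stopped with 25% TCA, filtered, counted by liquid scintillation.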
Sequence of RmtA (Q5VLE3 whole entry, the tested form may be a part): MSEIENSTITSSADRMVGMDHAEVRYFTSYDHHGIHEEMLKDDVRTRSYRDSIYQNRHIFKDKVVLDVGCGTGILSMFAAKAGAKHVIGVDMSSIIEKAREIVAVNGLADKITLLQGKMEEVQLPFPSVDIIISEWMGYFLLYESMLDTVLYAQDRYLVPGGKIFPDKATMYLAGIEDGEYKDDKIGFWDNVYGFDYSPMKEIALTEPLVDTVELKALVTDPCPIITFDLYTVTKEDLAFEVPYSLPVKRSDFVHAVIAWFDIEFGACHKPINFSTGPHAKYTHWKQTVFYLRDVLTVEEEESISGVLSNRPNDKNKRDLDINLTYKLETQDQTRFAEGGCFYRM

Test [9] addresses T2, Histone-arginine methyltransferase CARM1 (Homo sapiens) (UniProt Q86X55).
T2 sequence (whole entry): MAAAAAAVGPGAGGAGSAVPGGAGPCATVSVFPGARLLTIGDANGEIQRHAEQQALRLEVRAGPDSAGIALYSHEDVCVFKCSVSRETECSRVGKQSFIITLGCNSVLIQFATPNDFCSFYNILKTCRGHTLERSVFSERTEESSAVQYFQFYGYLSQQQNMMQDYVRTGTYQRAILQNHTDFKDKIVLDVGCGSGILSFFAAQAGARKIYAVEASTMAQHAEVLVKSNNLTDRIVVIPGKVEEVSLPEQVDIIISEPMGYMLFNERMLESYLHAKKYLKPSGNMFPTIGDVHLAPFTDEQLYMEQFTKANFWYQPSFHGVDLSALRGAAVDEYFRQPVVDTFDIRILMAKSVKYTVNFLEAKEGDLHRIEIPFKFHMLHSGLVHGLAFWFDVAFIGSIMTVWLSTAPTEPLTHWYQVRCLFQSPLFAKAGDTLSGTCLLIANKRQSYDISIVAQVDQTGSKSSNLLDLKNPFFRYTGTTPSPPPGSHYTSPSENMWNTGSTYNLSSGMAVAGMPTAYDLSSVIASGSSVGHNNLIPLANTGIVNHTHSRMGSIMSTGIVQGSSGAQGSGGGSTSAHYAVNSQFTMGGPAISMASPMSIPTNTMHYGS
The test can be described thus: Inhibition of human recombinant CARM1 assessed as poly(A) binding protein 1 methylation at 100 uM. The method in brief:
as §3

Test [10] deals with U-937. Kind of test: Induction of apoptosis in human U937 cells at 25 uM after 30 hrs. Type of test: functional. The gist of the method:
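Apoptosis read as caspase 3 activation by FACS, in U937 cells (RPMI, 10% fetal calf serum, 200000 cells/mL) exposed to 25 µM for 30 h.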

For test [11], the system named is U-937. Kind of test: Cell cycle arrest in human U937 cells assessed as accumulation at S phase at 25 uM after 30 hrs. Type of test: functional, cell-based. The method in brief: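 U937 cells in RPMI with 10% fetal calf serum, HEPES and glutamine, kept at 200000 cells/mL; treated at 25 µM for 30 h, then the distribution across cell cycle phases was analysed.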

Sequence of Protein arginine N-methyltransferase 1 (Homo sapiens) (Q99873 whole entry, looked up): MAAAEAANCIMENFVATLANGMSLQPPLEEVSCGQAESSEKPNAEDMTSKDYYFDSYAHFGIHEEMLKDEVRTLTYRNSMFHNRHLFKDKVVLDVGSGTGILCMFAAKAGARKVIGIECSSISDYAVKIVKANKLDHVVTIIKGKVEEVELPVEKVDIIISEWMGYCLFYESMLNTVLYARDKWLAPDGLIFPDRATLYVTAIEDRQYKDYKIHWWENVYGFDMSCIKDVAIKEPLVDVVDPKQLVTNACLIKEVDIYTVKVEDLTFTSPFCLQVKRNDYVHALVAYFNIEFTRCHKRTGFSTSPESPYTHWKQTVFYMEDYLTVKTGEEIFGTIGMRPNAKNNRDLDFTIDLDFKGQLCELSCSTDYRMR

With `O=C1/C(=C/c2cc(Br)c(O)c(Br)c2)COC/C1=C\c1cc(Br)c(O)c(Br)c1`, the outcome (in the test with U-937 [1]; in test [5]; with U-937 [6]; in [7]; in the test with U-937 [8]; in test [9]) was Active. In the test on U-937 [11], the result was Active. The Activity was 59% in the test on U-937 [2], 96.1% in the test with U-937 [4] and 27.9% in the test on U-937 [10]. Besides, the inhibition in the test with U-937 [3] worked out at 61%. Besides, the IC50 at RmtA was 29 µM.

The term inhibition denotes how much of the control response was suppressed. For orientation: IC50 means the concentration that inhibits the measured activity by half. Read a low IC50 as greater potency in that assay.

For the origin of these results see ChEMBL document CHEMBL1144710, “epigenetic multiple ligands: mixed histone/protein methyltransferase, acetyltransferase, and class III deacetylase (sirtuin) inhibitors” (J Med Chem, 2008).
